Results taken from ChEMBL document CHEMBL1147591, “A novel class of apical sodium-dependent bile acid transporter inhibitors: the amphiphilic 4-oxo-1-phenyl-1,4-dihydroquinoline derivatives” (Bioorg Med Chem Lett, 2004).
Each block holds one compound with its values, some of them ahead of it.

Experiments:
[1] = test system: Ileal sodium/bile acid cotransporter (hamster); assay: Inhibition of ASBT as [3H]taurocholate uptake in hamster ileal ring at 30 ug/mL; conditions: Syrian hamster
[2] = Ratio between total non HDL-cholesterol and HDL-cholesterol in hamster at a dose of 100.0 mg/kg; format: functional
Summary of the method: (§1)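 Chow-fed male Syrian golden hamsters were dosed by oral gavage in 0.5% carboxymethylcellulose each evening for 14 consecutive days, with free access to chow and water. Animals were weighed daily and killed the morning after the 14th dose. Serum lipoprotein cholesterol profiles were measured, and the ratio of non-HDL (VLDL plus LDL) cholesterol to HDL-cholesterol was calculated.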

Mesocricetus auratus [3] = assay: Evaluated for total triglycerides in hamster at a dose of 100.0 mg/kg
Cricetinae gen. sp. [4] = assay: Evaluated for total serum cholesterol in hamster at a dose of 10.0 mg/kg; format: functional, Cricetulus griseus
Summary of the method: (§2)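 Chow-fed male Syrian golden hamsters dosed orally by gavage in 0.5% carboxymethylcellulose vehicle once daily in the evening for 14 consecutive days at 0.3, 1, 3, 10, 30 or 100 mg/kg/day. Chow and water were given freely and animals weighed daily. They were sacrificed the morning after the 14th dose. Serum was assayed for triglycerides, total cholesterol and lipoprotein cholesterol (VLDL+LDL, HDL).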

Cricetinae gen. sp. [5] = assay: Evaluated for total HDL-cholesterol in hamster at a dose of 3.0 mg/kg; format: functional
Summary of the method: as §2

Cricetinae gen. sp. [6] = assay: Evaluated for total non HDL- cholesterol in hamster at a dose of 30.0 mg/kg; format: functional
Summary of the method: as §2

Cricetinae gen. sp. [7] = assay: Evaluated for total serum cholesterol in hamster at a dose of 3.0 mg/kg; format: functional, Cricetulus griseus
Summary of the method: as §2

Cricetinae gen. sp. [8] = assay: Evaluated for total non HDL- cholesterol in hamster at a dose of 100.0 mg/kg; format: functional
Summary of the method: as §2

Cricetinae gen. sp. [9] = assay: Evaluated for total non HDL- cholesterol in hamster at a dose of 1.0 mg/kg; format: functional
Summary of the method: as §2

Cricetinae gen. sp. [10] = assay: Evaluated for total triglycerides in hamster at a dose of 0.3 mg/kg; format: functional, Cricetulus griseus
Summary of the method: as §2

Cricetinae gen. sp. [11] = assay: Evaluated for total triglycerides in hamster at a dose of 1.0 mg/kg; format: functional, Cricetulus griseus
Summary of the method: as §2

Cricetinae gen. sp. [12] = assay: Evaluated for total non HDL- cholesterol in hamster at a dose of 0.3 mg/kg; format: functional
Summary of the method: as §2

Cricetinae gen. sp. [13] = assay: Evaluated for total HDL-cholesterol in hamster at a dose of 0.3 mg/kg; format: functional
Summary of the method: as §2

Cricetinae gen. sp. [14] = assay: Evaluated for total HDL-cholesterol in hamster at a dose of 30.0 mg/kg; format: functional
Summary of the method: as §2

Mesocricetus auratus [15] = assay: Evaluated for total non HDL- cholesterol in hamster at a dose of 10.0 mg/kg
Cricetinae gen. sp. [16] = assay: Evaluated for total HDL-cholesterol in hamster at a dose of 1.0 mg/kg; format: functional
Summary of the method: as §2

[17] = Ratio between total non HDL-cholesterol and HDL-cholesterol in hamster at a dose of 0.3 mg/kg; format: functional
Summary of the method: as §1

Cricetinae gen. sp. [18] = assay: Evaluated for total serum cholesterol in hamster at a dose of 100.0 mg/kg; format: functional, Cricetulus griseus
Summary of the method: as §2

Cricetinae gen. sp. [19] = assay: Evaluated for total triglycerides in hamster at a dose of 3.0 mg/kg; format: functional, Cricetulus griseus
Summary of the method: as §2

[20] = Ratio between total non HDL-cholesterol and HDL-cholesterol in hamster at a dose of 30.0 mg/kg; format: functional
Summary of the method: as §1

Cricetinae gen. sp. [21] = assay: Evaluated for total serum cholesterol in hamster at a dose of 0.3 mg/kg; format: functional
Summary of the method: as §2

Cricetinae gen. sp. [22] = assay: Evaluated for total serum cholesterol in hamster at a dose of 1.0 mg/kg; format: functional, Cricetulus griseus
Summary of the method: as §2

Cricetinae gen. sp. [23] = assay: Evaluated for total triglycerides in hamster at a dose of 30.0 mg/kg; format: functional, Cricetulus griseus
Summary of the method: as §2

Cricetinae gen. sp. [24] = assay: Evaluated for total triglycerides in hamster at a dose of 10.0 mg/kg; format: functional, Cricetulus griseus
Summary of the method: as §2

Cricetinae gen. sp. [25] = assay: Evaluated for total serum cholesterol in hamster at a dose of 30.0 mg/kg; format: functional
Summary of the method: as §2

[26] = Ratio between total non HDL-cholesterol and HDL-cholesterol in hamster at a dose of 10.0 mg/kg; format: functional
Summary of the method: as §1

Cricetinae gen. sp. [27] = assay: Evaluated for total HDL-cholesterol in hamster at a dose of 100.0 mg/kg; format: functional
Summary of the method: as §2

Cricetinae gen. sp. [28] = assay: Evaluated for total HDL-cholesterol in hamster at a dose of 10.0 mg/kg; format: functional
Summary of the method: as §2

Cricetinae gen. sp. [29] = assay: Evaluated for total non HDL- cholesterol in hamster at a dose of 3.0 mg/kg; format: functional
Summary of the method: as §2

[30] = Ratio between total non HDL-cholesterol and HDL-cholesterol in hamster at a dose of 1.0 mg/kg; format: functional
Summary of the method: as §1

[31] = Ratio between total non HDL-cholesterol and HDL-cholesterol in hamster at a dose of 3.0 mg/kg; format: functional
Summary of the method: as §1

SMILES: CCN(C(=O)c1cn(-c2cc(OC)cc(OCCCCCCCC[N+]34CCN(CC3)CC4)c2)c2cc(OC)ccc2c1=O)c1cc(F)cc(F)c1
- inhibition at 30 µg/mL [1]: 83%

SMILES: CCN(C(=O)c1cn(-c2cc(OC)cc(OCc3ccc(C[N+]45CCN(CC4)CC5)cc3)c2)c2cc(OC)ccc2c1=O)c1cc(F)cc(F)c1
- inhibition at 30 µg/mL [1]: 71%

SMILES: CCN(C(=O)c1cn(-c2cc(OC)cc(OC)c2)c2cc(OCCCCCCCC[N+]34CCN(CC3)CC4)ccc2c1=O)c1cc(F)cc(F)c1
- inhibition at 30 µg/mL [1]: 94%

SMILES: CCN(C(=O)c1cn(-c2cc(OC)cc(OC)c2)c2cc(OCc3ccc(C[N+]45CCN(CC4)CC5)cc3)ccc2c1=O)c1cc(F)cc(F)c1
- inhibition at 30 µg/mL [1]: 71%

SMILES: CCN(C(=O)c1cn(-c2cc(OC)cc(OC)c2)c2cc(OCCCCCCC[N+]34CCN(CC3)CC4)ccc2c1=O)c1cc(F)cc(F)c1.[Br-]
- Ratio [2]: 0.9
- TG (Mesocricetus auratus [3]): 217.7 mg/dL
- TC (Cricetinae gen. sp. [4]): 144.1 mg/dL
- HDL-C (Cricetinae gen. sp. [5]): 80.2 mg/dL
- inhibition at 30 µg/mL [1]: 100%
- Non-HDL-C (Cricetinae gen. sp. [6]): 78.9 mg/dL
- TC (Cricetinae gen. sp. [7]): 174.3 mg/dL
- Non-HDL-C (Cricetinae gen. sp. [8]): 57 mg/dL
- Non-HDL-C (Cricetinae gen. sp. [9]): 85.2 mg/dL
- TG (Cricetinae gen. sp. [10]): 142.7 mg/dL
- TG (Cricetinae gen. sp. [11]): 249.3 mg/dL
- Non-HDL-C (Cricetinae gen. sp. [12]): 75.7 mg/dL
- HDL-C (Cricetinae gen. sp. [13]): 81.8 mg/dL
- HDL-C (Cricetinae gen. sp. [14]): 63.9 mg/dL
- Non-HDL-C (Mesocricetus auratus [15]): 74.3 mg/dL
- HDL-C (Cricetinae gen. sp. [16]): 81.7 mg/dL
- Ratio [17]: 0.9
- TC (Cricetinae gen. sp. [18]): 118.9 mg/dL
- TG (Cricetinae gen. sp. [19]): 270.8 mg/dL
- Ratio [20]: 1.3
- TC (Cricetinae gen. sp. [21]): 157.4 mg/dL
- TC (Cricetinae gen. sp. [22]): 166.9 mg/dL
- TG (Cricetinae gen. sp. [23]): 235 mg/dL
- TG (Cricetinae gen. sp. [24]): 217.6 mg/dL
- TC (Cricetinae gen. sp. [25]): 142.8 mg/dL
- Ratio [26]: 1.1
- HDL-C (Cricetinae gen. sp. [27]): 61.9 mg/dL
- HDL-C (Cricetinae gen. sp. [28]): 69.8 mg/dL
- Non-HDL-C (Cricetinae gen. sp. [29]): 94.1 mg/dL
- Ratio [30]: 1.1
- Ratio [31]: 1.2

SMILES: CCN(C(=O)c1cn(-c2cc(OC)cc(OC)c2)c2cc(OC)ccc2c1=O)c1cc(F)cc(F)c1
- inhibition at 30 µg/mL [1]: 64%

SMILES: CCN(C(=O)c1cn(-c2ccc(OC)cc2)c2cc(OC)ccc2c1=O)c1cc(F)cc(F)c1
- inhibition at 30 µg/mL [1]: 64%

SMILES: CCN(C(=O)c1cn(-c2ccc(OCc3ccc(C[N+]45CCN(CC4)CC5)cc3)cc2)c2cc(OC)ccc2c1=O)c1cc(F)cc(F)c1
- inhibition at 30 µg/mL [1]: 41%

SMILES: CCN(C(=O)c1cn(-c2cc(OC)cc(OCCCCCCC[N+]34CCN(CC3)CC4)c2)c2cc(OC)ccc2c1=O)c1cc(F)cc(F)c1
- inhibition at 30 µg/mL [1]: 86%

Now from value to compound:

- inhibition at 30 µg/mL [1]: 24%
SMILES: CCN(C(=O)c1cn(-c2cc(OC)cc(OC)c2)c2cc(OCCCC[N+]34CCN(CC3)CC4)ccc2c1=O)c1cc(F)cc(F)c1

- inhibition at 30 µg/mL [1]: 83%
SMILES: CCN(C(=O)c1cn(-c2cc(OC)cc(OCCCCCC[N+]34CCN(CC3)CC4)c2)c2cc(OC)ccc2c1=O)c1cc(F)cc(F)c1

- inhibition at 30 µg/mL [1]: 67%
SMILES: CCN(C(=O)c1cn(-c2cc(OC)cc(OC)c2)c2cc(OCCCCC[N+]34CCN(CC3)CC4)ccc2c1=O)c1cc(F)cc(F)c1

- inhibition at 30 µg/mL [1]: 88%
SMILES: CCN(C(=O)c1cn(-c2cc(OC)cc(OC)c2)c2cc(OCCCCCC[N+]34CCN(CC3)CC4)ccc2c1=O)c1cc(F)cc(F)c1
